Calls of active or inactive are those of the source. The calls are words filed in the database; no cut-off is given here.
Tests used:
MDA-MB-468 [1] = experiment: Cytotoxicity against human MDA-MB-468 cells after 48 hrs by SRB assay; assay type: functional; settings: MDA-MB-468, 48 h
Outline: (§1)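 GI50 from the NCI Developmental Therapeutics Program in vitro human tumor cell screen. Cell lines were maintained in RPMI 1640 with 5% fetal bovine serum and 2 mM L-glutamine. They were seeded at 5000–40 000 cells/well, depending on each line's doubling time, then exposed to drug for 48 h at 37 °C, 5% CO2.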

A498 [2] = experiment: Cytotoxicity against human A498 cells assessed as growth inhibition at 10 uM after 48 hrs by SRB assay; assay type: functional, cell-based
Outline: (§2)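 NCI DTP 60-cell-line screen run at the NCI. Cells were grown in RPMI 1640 with 5% FBS and 2 mM L-glutamine. They were seeded at 5000–40 000 cells/well depending on doubling time and grown in two plates per line. Each was exposed to a single 10 μM dose for 48 h at 37 °C, 5% CO2, 95% air, 100% humidity. Read-out was percent growth.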

UACC-257 = experiment: Cytotoxicity against human UACC257 cells assessed as growth inhibition at 10 uM after 48 hrs by SRB assay; assay type: functional, cell-based
Outline: (§3)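 NCI-60 DTP human tumour line screen. Cells grown in RPMI 1640 with 5% fetal bovine serum and 2 mM L-glutamine, plated at 5000–40 000 cells/well according to doubling time. Single dose of 10 μM for 48 h at 37 °C, 5% CO2, 95% air, 100% humidity, two plates per line. Read-out is growth percent.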

MDA-MB-468 [3] = experiment: Cytotoxicity against human MDA-MB-468 cells assessed as growth inhibition at 10 uM after 48 hrs by SRB assay; assay type: functional, cell-based
Outline: (§4)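 Single-dose screen run by the NCI Developmental Therapeutics Program (NCI-60). Cells were grown in RPMI 1640 with 5% fetal bovine serum and 2 mM L-glutamine. They were plated at 5000–40 000 cells/well, depending on doubling time. Each line was run in two plates and exposed to 10 μM drug for 48 h at 37 °C, 5% CO2, 100% humidity. Read-out was growth percent.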

SR = experiment: Cytotoxicity against human SR cells assessed as growth inhibition at 10 uM after 48 hrs by SRB assay; assay type: functional, cell-based; outline: as §3
UACC-62 = experiment: Cytotoxicity against human UACC62 cells assessed as growth inhibition at 10 uM after 48 hrs by SRB assay; assay type: functional, cell-based; outline: as §3
Hs-578T = experiment: Cytotoxicity against human Hs578T cells assessed as growth inhibition at 10 uM after 48 hrs by SRB assay; assay type: functional, cell-based; outline: as §2
SNB-19 [4] = experiment: Cytotoxicity against human SNB19 cells assessed as growth inhibition at 10 uM after 48 hrs by SRB assay; assay type: functional, cell-based; outline: as §3
UO-31 = experiment: Cytotoxicity against human UO31 cells assessed as growth inhibition at 10 uM after 48 hrs by SRB assay; assay type: functional, cell-based; outline: as §3
BT-549 = experiment: Cytotoxicity against human BT549 cells assessed as growth inhibition at 10 uM after 48 hrs by SRB assay; assay type: functional, cell-based; outline: as §2
Malme-3M = experiment: Cytotoxicity against human MALME-3M cells assessed as growth inhibition at 10 uM after 48 hrs by SRB assay; assay type: functional, cell-based; outline: as §2
OVCAR-5 = experiment: Cytotoxicity against human OVCAR5 cells assessed as growth inhibition at 10 uM after 48 hrs by SRB assay; assay type: functional, cell-based; outline: as §4
[5] = Induction of [32P]-labeled 49-mer oligonucleotide duplex DNA 12 interstrand cross-linking (unknown origin) at purine nucleotide site using compound radiolabeled at 5' of 12b in phosphate buffer at pH 7 at 90 degC after 30 mins by PAGE
KM12 = experiment: Cytotoxicity against human KM12 cells assessed as growth inhibition at 10 uM after 48 hrs by SRB assay; assay type: functional, cell-based; outline: as §2
TK-10 = experiment: Cytotoxicity against human TK10 cells assessed as growth inhibition at 10 uM after 48 hrs by SRB assay; assay type: functional, cell-based; outline: as §3
LOX IMVI = experiment: Cytotoxicity against human LOXIMVI cells assessed as growth inhibition at 10 uM after 48 hrs by SRB assay; assay type: functional, cell-based; outline: as §2
A498 [6] = experiment: Cytotoxicity against human A498 cells after 48 hrs by SRB assay; assay type: functional; settings: A498, 48 h
Outline: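 GI50 was determined in the NCI Developmental Therapeutics Program in vitro 60-line cancer screen. Tumour lines were maintained in RPMI 1640 containing 5% FBS and 2 mM L-glutamine. Cells were inoculated at 5000–40 000 cells/well according to each line's doubling time before drug exposure.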

SW-620 = experiment: Cytotoxicity against human SW620 cells assessed as growth inhibition at 10 uM after 48 hrs by SRB assay; assay type: functional, cell-based; outline: as §3
NCI/ADR-RES = experiment: Cytotoxicity against human NCI-ADR-RES cells assessed as growth inhibition at 10 uM after 48 hrs by SRB assay; assay type: functional, cell-based; outline: as §4
SK-OV-3 = experiment: Cytotoxicity against human SKOV3 cells assessed as growth inhibition at 10 uM after 48 hrs by SRB assay; assay type: functional, cell-based; outline: as §4
786-0 = experiment: Cytotoxicity against human 786-0 cells assessed as growth inhibition at 10 uM after 48 hrs by SRB assay; assay type: functional, cell-based; outline: as §2
SNB-19 [7] = experiment: Cytotoxicity against human SNB19 cells after 48 hrs by SRB assay; assay type: functional; settings: SNB-19, 48 h
Outline: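 GI50 from the NCI-60 DTP human tumour line screen. Lines grown in RPMI 1640 with 5% fetal bovine serum and 2 mM L-glutamine, plated at 5000–40 000 cells/well according to doubling time. Incubated 48 h at 37 °C, 5% CO2.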

SK-MEL-5 = experiment: Cytotoxicity against human SK-MEL-5 cells after 48 hrs by SRB assay; assay type: functional; settings: SK-MEL-5, 48 h; outline: as §1
NCI-H226 = experiment: Cytotoxicity against human NCI-H226 cells assessed as growth inhibition at 10 uM after 48 hrs by SRB assay; assay type: functional, cell-based; outline: as §4
MOLT-4 = experiment: Cytotoxicity against human MOLT4 cells assessed as growth inhibition at 10 uM after 48 hrs by SRB assay; assay type: functional, cell-based; outline: as §4
MDA-MB-435 = experiment: Cytotoxicity against human MDA-MB-435 cells assessed as growth inhibition at 10 uM after 48 hrs by SRB assay; assay type: functional, cell-based; outline: as §4
DU-145 = experiment: Cytotoxicity against human DU145 cells assessed as growth inhibition at 10 uM after 48 hrs by SRB assay; assay type: functional, cell-based; outline: as §2
[8] = Induction of [32P]-labeled 49-mer oligonucleotide duplex DNA 12 with GNC sequence at terminus (unknown origin) interstrand cross-linking at 1 mM after 16 hrs by PAGE in presence of H2O2
Outline: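 32P-labelled 12a (1.0 μM) annealed with 1.5 equiv of 12b in 10 mM potassium phosphate pH 7 / 100 mM NaCl (65 °C for 3 min, then slow cooling). Duplex incubated with compound (final 1 μM–5 mM), with or without H2O2, in NaCl and potassium phosphate pH 8 at room temperature for 16 h. Quenched in formamide; 20% denaturing PAGE.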

SN12C [9] = experiment: Cytotoxicity against human SN12C cells after 48 hrs by SRB assay; assay type: functional; outline: as §1
SN12C [10] = experiment: Cytotoxicity against human SN12C cells assessed as growth inhibition at 10 uM after 48 hrs by SRB assay; assay type: functional, cell-based; outline: as §3
NCI-H522 = experiment: Cytotoxicity against human NCI-H522 cells assessed as growth inhibition at 10 uM after 48 hrs by SRB assay; assay type: functional, cell-based; outline: as §4

| SMILES | growth inhibition (GI) (A498 [2]) | growth inhibition (GI) (UACC-257) | growth inhibition (GI) (MDA-MB-468 [3]) | growth inhibition (GI) (SR) | growth inhibition (GI) (UACC-62) | growth inhibition (GI) (Hs-578T) | growth inhibition (GI) (SNB-19 [4]) | growth inhibition (GI) (UO-31) | growth inhibition (GI) (BT-549) | growth inhibition (GI) (Malme-3M) | growth inhibition (GI) (OVCAR-5) | growth inhibition (GI) (KM12) | growth inhibition (GI) (TK-10) | growth inhibition (GI) (LOX IMVI) | growth inhibition (GI) (SW-620) | growth inhibition (GI) (NCI/ADR-RES) | growth inhibition (GI) (SK-OV-3) | growth inhibition (GI) (786-0) | growth inhibition (GI) (NCI-H226) | growth inhibition (GI) (MOLT-4) | other results |
| --- | --- | --- | --- | --- | --- | --- | --- | --- | --- | --- | --- | --- | --- | --- | --- | --- | --- | --- | --- | --- | --- |
| CC1(C)OB(c2ccc(N(CCCl)CCBr)cc2)OC1(C)C | Active | Active | Active | Active | Active | Active | Active | Active | Active | Active | Active | Active | Active | Active | Active | Active | Active | Active | Active | Active | GI50 (MDA-MB-468 [1]): 1.49 µM; Activity [5]: Active; GI50 (A498 [6]): 5.87 µM; GI50 (SNB-19 [7]): 10.6 µM; GI50 (SK-MEL-5): 13.7 µM; growth inhibition (GI) (MDA-MB-435): Active; growth inhibition (GI) (DU-145): Active; Activity [8]: 37%; GI50 (SN12C [9]): 4.45 µM; growth inhibition (GI) (SN12C [10]): Active; growth inhibition (GI) (NCI-H522): Active |
| CC1(C)OB(c2ccc(N(CCCl)CCCl)cc2)OC1(C)C | Active | Active | Active | Active | Active | Active | Active | Active | Active | Active | Active | Active | Active | Active | Active | Active | Active | Active | Active | Active | GI50 (MDA-MB-468 [1]): 1.6 µM; Activity [5]: Active; GI50 (A498 [6]): 2.81 µM; GI50 (SNB-19 [7]): 8.06 µM; GI50 (SK-MEL-5): 14.5 µM; growth inhibition (GI) (MDA-MB-435): Active; growth inhibition (GI) (DU-145): Active; Activity [8]: 37%; GI50 (SN12C [9]): 4.11 µM; growth inhibition (GI) (SN12C [10]): Active; growth inhibition (GI) (NCI-H522): Active |
| CC1(C)OB(c2ccc(N(CCBr)CCOS(C)(=O)=O)cc2)OC1(C)C | Active | Active | Active | Active | Active | Active | Active | Active | Active | Active | Active | Active | Active | Active | Active | Active | Active | Active | Active | Active | Activity [5]: Active; growth inhibition (GI) (MDA-MB-435): Active; growth inhibition (GI) (DU-145): Active; Activity [8]: 37%; growth inhibition (GI) (SN12C [10]): Active; growth inhibition (GI) (NCI-H522): Active |
| CC1(C)OB(c2ccc(COC(=O)N(CCCl)CCCl)cc2)OC1(C)C | inactive | inactive | inactive | inactive | inactive | inactive | inactive | inactive | inactive | inactive | inactive | inactive | inactive | inactive | inactive | inactive | inactive | inactive | inactive | inactive | growth inhibition (GI) (MDA-MB-435): inactive; growth inhibition (GI) (DU-145): inactive; Activity [8]: inactive; growth inhibition (GI) (SN12C [10]): inactive; growth inhibition (GI) (NCI-H522): inactive |
| CC1(C)OB(c2ccc(N(CCBr)CCBr)cc2)OC1(C)C | Active | Active | Active | Active | Active | Active | Active | Active | Active | Active | Active | Active | Active | Active | Active | Active | Active | Active | Active | Active | Activity [5]: Active; growth inhibition (GI) (MDA-MB-435): Active; growth inhibition (GI) (DU-145): Active; Activity [8]: 37%; growth inhibition (GI) (SN12C [10]): Active; growth inhibition (GI) (NCI-H522): Active |

— ChEMBL document CHEMBL3286203, “Reactive oxygen species (ROS) inducible DNA cross-linking agents and their effect on cancer cells and normal lymphocytes” (J Med Chem, 2014)
